The source of these data is PubChem BioAssay AID493226 (Broad Institute, 2011).

Each structure is given as a SMILES string. Where “and” joins values, the source holds several entries; their conditions need not be identical. Identical values can stand only once. Results filed as inconclusive are left out. Calls of active or inactive are those of the source.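 The calls were made as follows: active = every repeat test active, with falling cell-viability signal and fitted midpoint potency at most ten times the top dose; inconclusive = tests disagree, flat partial drop, or a poor curve fit; inactive = every test flat, too weak, or rising.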

System in one assay: not listed separately
In words: breast cancer stem cell viability inhibitors – luminescence, dry powder, set 2, dose response (AID 493226). To be noted: HMLE_shECad viability, CellTiter-Glo luminescence, 72 h; at 30 µM (top of the series). Summed up:
(§1)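 Material: HMLE cells with stable E-cadherin knockdown (HMLE_shECad), EMT-induced CSC model; Amount: 2000 cells/well; Medium: serum-free CSC screening medium; Dosing: 100 nL compound per well by pin transfer; Schedule: ≥4 h attachment, ~72 h compound exposure, 37 °C; Technique: CellTiter-Glo luminescence.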
(In general: Cellular ATP, detected with luciferase, serves as a proxy for viable cell number.)
In the case of `O=C(NC1=NCCS1)c1cc2ccccc2[nH]1`, the activity change, negative = inhibition is -16.7% (inactive).

Take `O=C(C#Cc1ccccc1)NC1=NCCS1`: the activity change, negative = inhibition was 3.65% (inactive).

Consider `COc1ccc(OC)c(/C=C/C(=O)NC2=NCCS2)c1`, for which the activity change, negative = inhibition is 4.36% (inactive).

Turning to `CCNC(=O)/C=C/c1ccc(C(C)C)cc1`, the activity change, negative = inhibition is 0.062% (inactive).

Regarding `NNC(=O)COc1ccc(Cl)cc1Cl`, the activity change, negative = inhibition was -13% (inactive).

`C/C(=N\NC(=O)COc1ccc(Cl)cc1Cl)c1ccc[nH]1`: the activity change, negative = inhibition was -10.8% (inactive).

As to `O=C(NC1CCCC1)c1ccc(COc2ccccc2)o1`, the activity change, negative = inhibition is -15.7% (inactive).

As to `CC(=O)Oc1ccc(/C=C/C(=O)NC2=NCCS2)cc1`, the activity change, negative = inhibition was -16.2% (inactive).

Regarding `O=C(COc1ccc(Cl)cc1Cl)N/N=C/c1cnc[nH]1`, the activity change, negative = inhibition was 3.31% (inactive).

In the case of `Cc1ccccc1NCC(=O)N/N=C/c1ccc[nH]1`, the activity change, negative = inhibition is -14.1% (inactive).

With `O=C(O)c1ccc(COc2ccccc2)o1`, the activity change, negative = inhibition was -1.91% (inactive).

`O=C(/C=C/c1cc(Cl)ccc1Cl)NC1=NCCS1`: the activity change, negative = inhibition is -13.1% (inactive).

`O=C(N/N=C/c1ccc[nH]1)C1Cc2ccccc2O1` (stereo not given): the activity change, negative = inhibition was 12.7% (inactive).

Consider `O=Cc1ccc[nH]1`, for which the activity change, negative = inhibition was -5.79% (inactive).

With `O=C(COc1ccc(Cl)cc1Cl)N/N=C/c1ccco1`, the activity change, negative = inhibition is -7.8% (inactive).

Consider `Cc1ccccc1/C=C/C(=O)NC1=NCCS1`, for which the activity change, negative = inhibition was -11.7% (inactive).

For the compound `COc1cc(/C=C/C(=O)NC2=NCCS2)cc(OC)c1OC`, the activity change, negative = inhibition is 0.693% (inactive).

As for `O=C(COc1ccccc1F)N/N=C/c1ccc[nH]1`, the activity change, negative = inhibition was 3.8% (inactive).

Consider `O=C(CCc1ccccc1)NC1=NCCS1`, for which the activity change, negative = inhibition is -2.41% (inactive).

Turning to `O=C(COc1ccc(Cl)cc1Cl)N/N=C/c1cccs1`, the activity change, negative = inhibition is -4.9% (inactive).

With `CCN(CC)C(=O)/C=C/c1ccc(C(C)C)cc1`, the activity change, negative = inhibition was -2.71% (inactive).

As to `O=C(/C=C/c1ccc(Cl)c(Cl)c1)NC1=NCCS1`, the activity change, negative = inhibition was 8.35% (inactive).

On to `CC(C)c1ccc(/C=C/C(=O)O)cc1`, for which the activity change, negative = inhibition is 4.33% (inactive).

As for `Cc1c(C(=O)NC2=NCCS2)oc2ccccc12`, the activity change, negative = inhibition is -22.6% (inactive).

For another assay, the system named is HMLE_shECad viability, CellTiter-Glo luminescence, 72 h. The assay is described as above.
Settings: not given
In outline:
as §1
A word on the AC50: it is the midpoint of the concentration-response curve, whichever way the signal moves. Turning to `CN(C)c1ccc(/C=C/C(=O)NC2=NCCS2)cc1`, the AC50 is 27.3 µM.

As to `O=C(COc1cc(Cl)ccc1Cl)N/N=C/c1ccc[nH]1`, the concentration at half-maximal activity (AC50) was 3.39 µM.

On to `Cc1csc(NC(=O)/C=C/c2ccc(C(C)C)cc2)n1`, for which the concentration at half-maximal activity (AC50) is 3.29 µM.

Consider `O=C(COc1ccc(Cl)cc1Cl)N/N=C/c1ccc[nH]1`, for which the half-maximal activity concentration (AC50) was 2.38 µM and 3.33 µM.

As for `Cc1cc(Cl)ccc1OCC(=O)N/N=C/c1ccc[nH]1`, the AC50 is 2.89 µM.

In the case of `CC(C)c1ccc(/C=C/C(=O)NC2=NCCS2)cc1`, the half-maximal activity concentration (AC50) is 0.839 µM.

`Cc1cc(C)c(/C=N/NC(=O)COc2ccc(Cl)cc2Cl)[nH]1`: the AC50 is 12.6 µM.

For `O=C(N/N=C/c1ccc[nH]1)c1cc2ccccc2o1`, the AC50 is 6.33 µM.

Take `O=C(COc1c(Cl)cc(Cl)cc1Cl)N/N=C/c1ccc[nH]1`: the half-maximal activity concentration (AC50) was 1.16 µM.

In the case of `CC(C)(C)c1ccc2c(c1)OC(C(=O)N/N=C/c1ccc[nH]1)CO2` (stereo not given), the AC50 is 2.52 µM and 2.79 µM.

In the case of `O=C(COc1ccc(F)cc1Cl)N/N=C/c1ccc[nH]1`, the concentration at half-maximal activity (AC50) was 8.88 µM.

In the case of `Cc1ccc(/C=N/NC(=O)COc2ccc(Cl)cc2Cl)[nH]1`, the AC50 was 14.3 µM.

On to `Cc1csc(NC(=O)c2ccc(COc3ccccc3)o2)n1`, for which the AC50 was 1.18 µM.

With `O=C(COc1ccc(Cl)cc1)N/N=C/c1ccc[nH]1`, the concentration at half-maximal activity (AC50) is 22.5 µM.

Take `CC(C)c1ccc(/C=C/C(=O)Nc2ccccc2)cc1`: the half-maximal activity concentration (AC50) was 3.44 µM.

For `COc1ccc(/C=C/C(=O)NC2=NCCS2)c(OC)c1`, the AC50 was 9.45 µM.
